Data published in ChEMBL document CHEMBL1240455, “Synthesis of 5-[alkoxy-(4-nitro-phenyl)-methyl]-uridines and study of their cytotoxic activity” (Eur J Med Chem, 2010).
Converted amounts (≈) assume the structure as drawn.

Key:
CCRF-CEM [1] = assay: Inhibition of RNA synthesis in human CEM cells assessed as BrU incorporation using propidium iodide staining at IC50 concentration after 24 hrs by flow cytometry; assay type: functional; parameters: scale not given: the % may be the effect or the level left
Outline: (§1)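 RNA synthesis measured by flow cytometry of incorporated 5-bromouridine, detected with a cross-reacting anti-BrdU antibody. CEM cells exposed at 1× and 5× IC50 for 3, 6, 9 and 24 h and pulsed for 30 min at 37 °C before harvest. Fixed 15 min in 1% paraformaldehyde/0.05% NP-40 in PBS and stored at 4 °C at least overnight. Stained with primary and FITC secondary antibodies, 30 min each at room temperature.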

CCRF-CEM [2] = assay: Inhibition of DNA synthesis in human CEM cells assessed as BrDU incorporation using propidium iodide staining at IC50 concentration after 24 hrs by flow cytometry; assay type: functional; parameters: scale not given: the % may be the effect or the level left
Outline: (§2)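 CEM cells exposed at 1× and 5× IC50 for 3, 6, 9 and 24 h, then pulsed with BrdU for 30 min at 37 °C. Cells fixed overnight in ice-cold 70% ethanol and DNA denatured in 2 M HCl for 30 min. Neutralised with 0.1 M sodium borate, then stained with anti-BrdU antibody, FITC secondary, and propidium iodide/RNase. Read by flow cytometry at 488 nm.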

CCRF-CEM [3] = assay: Inhibition of RNA synthesis in human CEM cells assessed as BrU incorporation using propidium iodide staining at 5 times IC50 concentration after 24 hrs by flow cytometry; assay type: functional; parameters: scale not given: the % may be the effect or the level left; outline: as §1
K562 [4] = assay: Cytotoxicity against human paclitaxel-resistant K562 cells after 72 hrs by MTT assay; assay type: functional, cell-based
Outline: (§3)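 Cells seeded at 2500–30,000 per well by cell type and pre-incubated 24 h at 37 °C, 5% CO2. Compounds dissolved in 10% DMSO, added as four-fold dilutions at time zero, tested in quadruplicate. Exposure 72 h at 37 °C, 5% CO2, 100% humidity. MTT then added for 1–4 h, formazan dissolved overnight at 37 °C, OD read at 540 nm. IC50 taken from dose-response curves relative to control wells.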

K562 [5] = assay: Cytotoxicity against human K562 cells after 72 hrs by MTT assay; assay type: functional, cell-based; outline: as §3
[6] = test system: Staphylococcus haemolyticus; assay: Antimicrobial activity against Staphylococcus haemolyticus after 24 hrs; assay type: functional
Outline: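 MIC taken as the lowest concentration preventing bacterial growth after 24 h incubation at 37 °C. Strains came from the Czech Collection of Microorganisms or from clinical isolates of hospital patients.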

CCRF-CEM [7] = assay: Cell cycle arrest in human CEM cells assessed as accumulation at G2/M phase using propidium iodide staining at IC50 concentration after 24 hrs by flow cytometry; assay type: functional
CCRF-CEM [8] = assay: Induction of mitotic arrest in human CEM cells assessed as pH3Ser10 positive cells at IC50 concentration after 24 hrs by flow cytometry; assay type: functional
CCRF-CEM [9] = assay: Induction of apoptosis in human CEM cells using propidium iodide staining at 5 times IC50 concentration after 24 hrs by flow cytometry; assay type: functional
CCRF-CEM [10] = assay: Cytotoxicity against human CEM cells after 72 hrs by MTT assay; assay type: functional, cell-based; outline: as §3
A549 = assay: Cytotoxicity against human A549 cells after 72 hrs by MTT assay; assay type: functional, cell-based; outline: as §3
CCRF-CEM [11] = assay: Inhibition of DNA synthesis in human CEM cells assessed as BrDU incorporation using propidium iodide staining at 5 times IC50 concentration after 24 hrs by flow cytometry; assay type: functional; parameters: scale not given: the % may be the effect or the level left; outline: as §2
[12] = Cytotoxicity against human CEM-DNR-B cells after 72 hrs by MTT assay; assay type: functional, cell-based; outline: as §3
CCRF-CEM [13] = assay: Induction of mitotic arrest in human CEM cells assessed as pH3Ser10 positive cells at 5 times IC50 concentration after 24 hrs by flow cytometry; assay type: functional
Staphylococcus aureus [14] = assay: Antimicrobial activity against Staphylococcus aureus CCM 3953 after 24 hrs; assay type: functional; details: CCM 3953, 24 h
Enterococcus faecalis = assay: Antimicrobial activity against Enterococcus faecalis CCM 4224 after 24 hrs; assay type: functional; details: CCM 4224, 24 h
CCRF-CEM [15] = assay: Cell cycle arrest in human CEM cells assessed as accumulation at G0/G1 phase using propidium iodide staining at IC50 concentration after 24 hrs by flow cytometry; assay type: functional
CCRF-CEM [16] = assay: Cell cycle arrest in human CEM cells assessed as accumulation at S phase using propidium iodide staining at IC50 concentration after 24 hrs by flow cytometry; assay type: functional
Staphylococcus aureus [17] = assay: Antimicrobial activity against methicillin-resistant Staphylococcus aureus after 24 hrs; assay type: functional
CCRF-CEM [18] = assay: Induction of apoptosis in human CEM cells using propidium iodide staining at IC50 concentration after 24 hrs by flow cytometry; assay type: functional
CCRF-CEM [19] = assay: Cell cycle arrest in human CEM cells assessed as accumulation at G0/G1 phase using propidium iodide staining at 5 times IC50 concentration after 24 hrs by flow cytometry; assay type: functional
Outline: (§4)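 CEM T-lymphoblastic leukemia cells were exposed to compound at 1× and 5× IC50 over a 24 h interval. DNA content was measured by flow cytometry with a 488 nm laser.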

CCRF-CEM [20] = assay: Cell cycle arrest in human CEM cells assessed as accumulation at G2/M phase using propidium iodide staining at 5 times IC50 concentration after 24 hrs by flow cytometry; assay type: functional; outline: as §4
CCRF-CEM [21] = assay: Cell cycle arrest in human CEM cells assessed as accumulation at S phase using propidium iodide staining at 5 times IC50 concentration after 24 hrs by flow cytometry; assay type: functional; outline: as §4

Row | Compound | Activity (CCRF-CEM [1]) [%] | Activity (CCRF-CEM [2]) [%] | Activity (CCRF-CEM [3]) [%] | IC50 (K562 [4]; Homo sapiens, K562, 72 h) [µM] | IC50 (K562 [5]; Homo sapiens, K562, 72 h) [µM] | Activity (CCRF-CEM [7]) [%] | Activity (CCRF-CEM [8]) [%] | Activity (CCRF-CEM [9]) [%] | IC50 (CCRF-CEM [10]; Homo sapiens, CCRF-CEM, 72 h) [µM] | IC50 (A549; Homo sapiens, A549, 72 h) [µM] | Activity (CCRF-CEM [11]) [%] | IC50 ([12]; Homo sapiens, 72 h) [µM] | Activity (CCRF-CEM [13]) [%] | Activity (CCRF-CEM [15]) [%] | Activity (CCRF-CEM [16]) [%] | Activity (CCRF-CEM [18]) [%] | IC50 (CCRF-CEM [10]; ccrf-cem) [µM] | IC50 (K562 [4]; k562) [µM] | IC50 (K562 [5]; k562) [µM] | IC50 (A549; a549) [µM] | also measured
1 | CCCCCCCCCOC(c1ccc([N+](=O)[O-])cc1)c1cn([C@@H]2O[C@H](CO)[C@@H](O)[C@H]2O)c(=O)[nH]c1=O (stereo in doubt; (+)-7i) | 60.22 | 52.17 | 0.8 | 14.6 | 10.9 | 11.25 | 1.66 | 83 | 7.9 | 23.1 | 2.95 | 32.3 | 0.25 | 40.95 | 47.81 | 4 | – | – | – | – | MIC [6]: 100 µM (≈ 52.2 µg/mL); MIC (Staphylococcus aureus [14]): 50 µM (≈ 26.1 µg/mL); MIC (Enterococcus faecalis): 50 µM (≈ 26.1 µg/mL); MIC (Staphylococcus aureus [17]): 50 µM (≈ 26.1 µg/mL)
2 | CCCCCCCOC(c1ccc([N+](=O)[O-])cc1)c1cn([C@@H]2O[C@H](CO)[C@@H](O)[C@H]2O)c(=O)[nH]c1=O (stereo in doubt; (+)7g) | – | – | – | 42.8 | 33.6 | – | – | – | – | 39.8 | – | 104 | – | – | – | – | 12.8 | – | – | – | –
3 | CCCCCCOC(c1ccc([N+](=O)[O-])cc1)c1cn([C@@H]2O[C@H](CO)[C@@H](O)[C@H]2O)c(=O)[nH]c1=O (stereo in doubt; (+)-7f) | – | – | – | 141 | 58.4 | – | – | – | 39.8 | 121 | – | 131 | – | – | – | – | – | – | – | – | –
4 | CCCCCCOC(c1ccc([N+](=O)[O-])cc1)c1cn([C@@H]2O[C@H](CO)[C@@H](O)[C@H]2O)c(=O)[nH]c1=O (single isomer, unassigned; (-)) | – | – | – | – | – | – | – | – | – | – | – | – | – | – | – | – | 45.5 | 137 | 64.5 | 156 | IC50 [12]: 146 µM
5 | CCCCCCCOC(c1ccc([N+](=O)[O-])cc1)c1cn([C@@H]2O[C@H](CO)[C@@H](O)[C@H]2O)c(=O)[nH]c1=O (stereo in doubt; (-)-8g) | – | – | – | – | – | – | – | – | – | – | – | – | – | – | – | – | 29 | 52.3 | 36.7 | 69.9 | IC50 [12]: 95.6 µM
6 | Nc1nc2[nH]cnc2c(=S)[nH]1 [THIOGUANINE] | 45.84 | 35.32 | 48.93 | 3.9 | 1.54 | 7.19 | 1.21 | 18.69 | 2.98 | 2.82 | 19.82 | 9.47 | 0.43 | 43.42 | 49.39 | 11.27 | – | – | – | – | Activity (CCRF-CEM [19]): 43.58%; Activity (CCRF-CEM [20]): 9.95%; Activity (CCRF-CEM [21]): 46.47%
7 | CCCCCCCCCOC(c1ccc([N+](=O)[O-])cc1)c1cn([C@@H]2O[C@H](CO)[C@@H](O)[C@H]2O)c(=O)[nH]c1=O (single isomer, unassigned; (-)) | 57.26 | 47.38 | 1.9 | – | – | 8.83 | 1.74 | – | – | – | 0.95 | – | 0.04 | 43.38 | 47.79 | – | 10 | 23.9 | 13 | 29.1 | IC50 [12]: 33.8 µM
8 | CCCCCCCCOC(c1ccc([N+](=O)[O-])cc1)c1cn([C@@H]2O[C@H](CO)[C@@H](O)[C@H]2O)c(=O)[nH]c1=O (stereo in doubt; (-)-8h) | 56.18 | 48.73 | 1.61 | – | – | 11.33 | 1.68 | 71 | – | – | 6.67 | – | 0.01 | 40.02 | 48.56 | 5 | 16.9 | 34.4 | 24.7 | 39.7 | IC50 [12]: 36.6 µM
9 | CCCCCCCCOC(c1ccc([N+](=O)[O-])cc1)c1cn([C@@H]2O[C@H](CO)[C@@H](O)[C@H]2O)c(=O)[nH]c1=O (single isomer, unassigned; (+)) | 58.1 | 46.03 | 1.44 | 33.1 | 15.1 | 9.83 | 2.05 | 76 | 11.4 | 38.7 | 6.01 | 34.6 | 0.03 | 42.36 | 47.81 | 7 | – | – | – | – | MIC [6]: 200 µM (≈ 102 µg/mL); MIC (Staphylococcus aureus [14]): 100 µM (≈ 50.8 µg/mL); MIC (Enterococcus faecalis): 200 µM (≈ 102 µg/mL); MIC (Staphylococcus aureus [17]): 100 µM (≈ 50.8 µg/mL)
10 | Nc1nc(F)nc2c1ncn2[C@@H]1O[C@H](CO)[C@@H](O)[C@@H]1O [FLUDARABINE] | 7.62 | 14.12 | 8.92 | 0.26 | 267 | 19.5 | 0.28 | 74.84 | 19.5 | 47.4 | 10.37 | 1.01 | 0.01 | 39.66 | 40.84 | 62.1 | – | – | – | – | Activity (CCRF-CEM [19]): 42.11%; Activity (CCRF-CEM [20]): 4.95%; Activity (CCRF-CEM [21]): 52.94%
